≈ marks a conversion by molar mass, not a printed value.
Columns and labels:
Type in all cases: functional
[1] = test system: Mycobacterium tuberculosis; experiment: Antimicrobial activity against Mycobacterium tuberculosis H37Rv ATCC 27294 at 1 to 100 ug/ml after 7 days by resazurin assay
How it was run: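 Preliminary screen at three concentrations (1, 10 and 100) by resazurin microtitre assay. Cultures were grown in Middlebrook 7H9 with 10% OADC, and compounds came from 2 mg/mL DMF stocks with DMF controls. Plates were incubated 7 days at 37 °C, and resazurin colour was read after 1 h. Inhibition was scored as no blue-to-pink change.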

Aspergillus flavus = experiment: Antimicrobial activity against Aspergillus flavus after 3 to 4 days by serial plate dilution method
How it was run: (§1)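 Fungal MIC by serial plate dilution. Sabouraud agar (peptone, D-glucose, agar; pH 5.7) plates seeded with saline spore suspension, dried 1 h at 37 °C. Wells punched and filled with compound in DMSO; DMSO-only control. Triplicate plates held 3–4 days at 37 °C; inhibition zone diameter measured. Amphotericin B positive control. Tested range […] per mL.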

Candida albicans = experiment: Antimicrobial activity against Candida albicans after 3 to 4 days by serial plate dilution method; how it was run: as §1
[2] = test system: Mycolicibacterium fortuitum; experiment: Antimicrobial activity against Mycobacterium fortuitum ATCC 19542 after 7 days by resazurin assay; conditions: ATCC 19542, 168 h
Klebsiella pneumoniae = experiment: Antimicrobial activity against Klebsiella pneumoniae ATCC 13883 after 16 to 18 hrs by serial plate dilution method
How it was run: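 Bacterial MIC by serial dilution in Mueller-Hinton broth adjusted to pH 5.0 with phosphate buffer. Tubes inoculated with standardized bacterial suspension, incubated 16–18 h at 37 °C. MIC read as lowest concentration with no visible growth. Range […] per mL. DMSO as negative control, ciprofloxacin as positive control.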

[3] = test system: Mycobacterium tuberculosis; experiment: Antimicrobial activity against Mycobacterium tuberculosis H37Rv ATCC 27294 after 7 days by resazurin assay; conditions: H37Rv ATCC 27294, 168 h
How it was run: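 Resazurin microtitre assay. Cultures were grown in Middlebrook 7H9 with 10% OADC and added to fresh medium in 96-well plates. Test compounds came from 2 mg/mL DMF stocks, with DMF-only controls. Plates were incubated 7 days at 37 °C, then resazurin was added and read after 1 h at 37 °C. MIC was the lowest concentration preventing the blue-to-pink change.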

Staphylococcus aureus = experiment: Antimicrobial activity against Staphylococcus aureus ATCC 25923 after 16 to 18 hrs by […]
Escherichia coli = experiment: Antimicrobial activity against Escherichia coli ATCC 25922 after 16 to 18 hrs by […]
Rhizopus = experiment: Antimicrobial activity against Rhizopus sp. after 3 to 4 days by serial plate dilution method; how it was run: as §1
[4] = test system: Mycolicibacterium smegmatis; experiment: Antimicrobial activity against Mycobacterium smegmatis (MC2) ATCC 19420 after 7 days by resazurin assay; conditions: (MC2) ATCC 19420, 168 h

Compound	inhibition (INH) [1]	MIC (Aspergillus flavus)	MIC (Candida albicans)	MIC [2]	MIC (Klebsiella pneumoniae)	MIC [3]	MIC (Staphylococcus aureus)	MIC (Escherichia coli)	MIC (Rhizopus)	MIC [4]
COc1cc(NS(=O)(=O)C2(c3ccc(Cl)cc3)CC2)ccc1-n1cnc(Cl)c1	90%	64 µg/mL (≈ 146 µM)	128 µg/mL (≈ 292 µM)	10 µg/mL (≈ 22.8 µM)	128 µg/mL (≈ 292 µM)	1.25 µg/mL (≈ 2.85 µM)	128 µg/mL (≈ 292 µM)	64 µg/mL (≈ 146 µM)	128 µg/mL (≈ 292 µM)	–
COc1cc(NS(=O)(=O)c2ccccc2)ccc1-n1cnc(Cl)c1	<90%	128 µg/mL (≈ 352 µM)	128 µg/mL (≈ 352 µM)	–	128 µg/mL (≈ 352 µM)	5 µg/mL (≈ 13.7 µM)	8 µg/mL (≈ 22 µM)	64 µg/mL (≈ 176 µM)	64 µg/mL (≈ 176 µM)	10 µg/mL (≈ 27.5 µM)
COc1cc(NS(=O)(=O)c2cccc(C(C)C#N)c2)ccc1-n1cnc(Cl)c1 (centres undefined)	<90%	128 µg/mL (≈ 307 µM)	64 µg/mL (≈ 154 µM)	–	64 µg/mL (≈ 154 µM)	2.5 µg/mL (≈ 6 µM)	64 µg/mL (≈ 154 µM)	128 µg/mL (≈ 307 µM)	256 µg/mL (≈ 614 µM)	2.5 µg/mL (≈ 6 µM)
COc1cc(NC(=O)c2ccccc2)ccc1-n1cnc(Cl)c1	<90%	256 µg/mL (≈ 781 µM)	256 µg/mL (≈ 781 µM)	–	128 µg/mL (≈ 391 µM)	5 µg/mL (≈ 15.3 µM)	128 µg/mL (≈ 391 µM)	256 µg/mL (≈ 781 µM)	128 µg/mL (≈ 391 µM)	10 µg/mL (≈ 30.5 µM)
COc1ccc(C(=O)Nc2ccc(-n3cnc(Cl)c3)c(OC)c2)cc1OC	0%	128 µg/mL (≈ 330 µM)	> 256 µg/mL	–	256 µg/mL (≈ 660 µM)	–	> 256 µg/mL	256 µg/mL (≈ 660 µM)	256 µg/mL (≈ 660 µM)	–
COc1cc(NC(=O)c2ccc([N+](=O)[O-])cc2)ccc1-n1cnc(Cl)c1	<90%	> 256 µg/mL	> 256 µg/mL	1.25 µg/mL (≈ 3.35 µM)	> 256 µg/mL	1.25 µg/mL (≈ 3.35 µM)	256 µg/mL (≈ 687 µM)	> 256 µg/mL	256 µg/mL (≈ 687 µM)	2.5 µg/mL (≈ 6.71 µM)
COc1cc(NC(=O)c2cccc(C(C)C#N)c2)ccc1-n1cnc(Cl)c1 (centres undefined)	90%	256 µg/mL (≈ 672 µM)	128 µg/mL (≈ 336 µM)	10 µg/mL (≈ 26.3 µM)	128 µg/mL (≈ 336 µM)	2.5 µg/mL (≈ 6.56 µM)	256 µg/mL (≈ 672 µM)	> 256 µg/mL	128 µg/mL (≈ 336 µM)	–
COc1cc(NS(=O)(=O)c2ccc(Cl)cc2Cl)ccc1-n1cnc(Cl)c1	<90%	64 µg/mL (≈ 148 µM)	128 µg/mL (≈ 296 µM)	–	64 µg/mL (≈ 148 µM)	5 µg/mL (≈ 11.6 µM)	8 µg/mL (≈ 18.5 µM)	4 µg/mL (≈ 9.24 µM)	128 µg/mL (≈ 296 µM)	–
COc1cc(NS(=O)(=O)c2ccco2)ccc1-n1cnc(Cl)c1	<90%	64 µg/mL (≈ 181 µM)	128 µg/mL (≈ 362 µM)	–	> 256 µg/mL	5 µg/mL (≈ 14.1 µM)	128 µg/mL (≈ 362 µM)	64 µg/mL (≈ 181 µM)	256 µg/mL (≈ 724 µM)	10 µg/mL (≈ 28.3 µM)
COc1cc(NS(=O)(=O)c2cccc([N+](=O)[O-])c2Cl)ccc1-n1cnc(Cl)c1	<90%	128 µg/mL (≈ 289 µM)	64 µg/mL (≈ 144 µM)	–	32 µg/mL (≈ 72.2 µM)	2.5 µg/mL (≈ 5.64 µM)	8 µg/mL (≈ 18 µM)	128 µg/mL (≈ 289 µM)	256 µg/mL (≈ 578 µM)	2.5 µg/mL (≈ 5.64 µM)
COc1cc(F)c(S(=O)(=O)Nc2ccc(-n3cnc(Cl)c3)c(OC)c2)c(C(F)(F)F)c1	<90%	128 µg/mL (≈ 267 µM)	128 µg/mL (≈ 267 µM)	–	32 µg/mL (≈ 66.7 µM)	5 µg/mL (≈ 10.4 µM)	64 µg/mL (≈ 133 µM)	128 µg/mL (≈ 267 µM)	256 µg/mL (≈ 534 µM)	10 µg/mL (≈ 20.8 µM)
COc1cc(NC(=O)c2ccc(Cl)cc2Cl)ccc1-n1cnc(Cl)c1	<90%	128 µg/mL (≈ 323 µM)	> 256 µg/mL	–	> 256 µg/mL	5 µg/mL (≈ 12.6 µM)	128 µg/mL (≈ 323 µM)	64 µg/mL (≈ 161 µM)	128 µg/mL (≈ 323 µM)	10 µg/mL (≈ 25.2 µM)
COc1cc(NC(=O)c2ccco2)ccc1-n1cnc(Cl)c1	<90%	128 µg/mL (≈ 403 µM)	> 256 µg/mL	–	> 256 µg/mL	5 µg/mL (≈ 15.7 µM)	> 256 µg/mL	128 µg/mL (≈ 403 µM)	> 256 µg/mL	–
COc1cc(NC(=O)c2cc(F)cc(C(F)(F)F)c2)ccc1-n1cnc(Cl)c1	90%	256 µg/mL (≈ 619 µM)	64 µg/mL (≈ 155 µM)	10 µg/mL (≈ 24.2 µM)	64 µg/mL (≈ 155 µM)	10 µg/mL (≈ 24.2 µM)	128 µg/mL (≈ 309 µM)	128 µg/mL (≈ 309 µM)	128 µg/mL (≈ 309 µM)	–
COc1ccc(C(=O)Nc2ccc(-n3cnc(Cl)c3)c(OC)c2)cc1	0%	256 µg/mL (≈ 715 µM)	> 256 µg/mL	–	256 µg/mL (≈ 715 µM)	–	> 256 µg/mL	> 256 µg/mL	> 256 µg/mL	–
COc1cc(NC(=O)c2c(F)ccc(C(F)(F)F)c2Cl)ccc1-n1cnc(Cl)c1	<90%	> 256 µg/mL	128 µg/mL (≈ 286 µM)	–	256 µg/mL (≈ 571 µM)	2.5 µg/mL (≈ 5.58 µM)	> 256 µg/mL	128 µg/mL (≈ 286 µM)	128 µg/mL (≈ 286 µM)	2.5 µg/mL (≈ 5.58 µM)
COc1cc(F)c(C(=O)Nc2ccc(-n3cnc(Cl)c3)c(OC)c2)c(F)c1	<90%	256 µg/mL (≈ 650 µM)	256 µg/mL (≈ 650 µM)	–	128 µg/mL (≈ 325 µM)	5 µg/mL (≈ 12.7 µM)	256 µg/mL (≈ 650 µM)	> 256 µg/mL	> 256 µg/mL	–
COc1cc(NC(=O)C2(c3ccc(Cl)cc3)CC2)ccc1-n1cnc(Cl)c1	<90%	256 µg/mL (≈ 636 µM)	> 256 µg/mL	–	256 µg/mL (≈ 636 µM)	2.5 µg/mL (≈ 6.21 µM)	64 µg/mL (≈ 159 µM)	128 µg/mL (≈ 318 µM)	> 256 µg/mL	2.5 µg/mL (≈ 6.21 µM)
C[C@@H]1[C@H](O)[C@@H](C)/C=C/C=C/C=C/C=C/C=C/C=C/C=C/[C@H](O[C@@H]2O[C@H](C)[C@@H](O)[C@H](N)[C@@H]2O)C[C@@H]2O[C@](O)(C[C@@H](O)C[C@@H](O)[C@H](O)CC[C@@H](O)C[C@@H](O)CC(=O)O[C@H]1C)C[C@H](O)[C@H]2C(=O)O [AMPHOTERICIN B]	–	8 µg/mL (≈ 8.66 µM)	8 µg/mL (≈ 8.66 µM)	–	–	–	–	–	16 µg/mL (≈ 17.3 µM)	–
O=C(O)c1cn(C2CC2)c2cc(N3CCNCC3)c(F)cc2c1=O [CIPROFLOXACIN]	–	–	–	–	16 µg/mL (≈ 48.3 µM)	–	8 µg/mL (≈ 24.1 µM)	–	–	–
NNC(=O)c1ccncc1 [ISONIAZID]	95%	–	–	12.5 µg/mL (≈ 91.1 µM)	–	0.7 µg/mL (≈ 5.1 µM)	–	–	–	50 µg/mL (≈ 365 µM)
CO[C@H]1/C=C/O[C@@]2(C)Oc3c(C)c(O)c4c(O)c(c(/C=N/N5CCN(C)CC5)c(O)c4c3C2=O)NC(=O)/C(C)=C\C=C\[C@H](C)[C@H](O)[C@@H](C)[C@@H](O)[C@@H](C)[C@H](OC(C)=O)[C@@H]1C [RIFAMPIN]	95%	–	–	1.5 µg/mL (≈ 1.82 µM)	–	0.5 µg/mL (≈ 0.608 µM)	–	–	–	1.5 µg/mL (≈ 1.82 µM)
